Consider 28 compounds from ChEMBL document CHEMBL4152342, “Novel series of 6-(2-substitutedacetamido)-4-anilinoquinazolines as EGFR-ERK signal transduction inhibitors in MCF-7 breast cancer cells” (Eur J Med Chem, 2018).

Assay [1] relates to HepG2. The experiment in a line: Antiproliferative activity against human HepG2 cells after 48 hrs by MTT assay. The format is functional, cell-based. The settings on record: HepG2, 48 h. (In general: Tetrazolium dyes change colour on reduction, which living cells bring about.)
Another assay has as its system MCF7. The experiment in a line: Antiproliferative activity against human MCF7 cells after 48 hrs by MTT assay. The format is functional, cell-based. The settings on record: MCF7, 48 h. Put shortly: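 Cells seeded at 30,000 per well, grown 24 h at 37 °C, 5% CO2, then exposed to 5-fold serial dilutions of compound (dissolved in 1% DMSO) for 48 h under same conditions. MTT added at 5 mg/mL; after lysis, absorbance read at 570 nm 4 h later. IC50 taken from exponential viability-versus-concentration curve relative to untreated controls.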

In assay [2] the test system is HepG2. Nature of the assay: Potency index, ratio of erlotinib IC50 to compound IC50 for human HepG2 cells. The format is functional.

For `O=C(CN1CCCC1)Nc1ccc2ncnc(Nc3ccc(OCc4cccc(F)c4)cc3)c2c1`, the 50% inhibitory concentration (IC50) was 25.1 µM with HepG2 [1] and 25 µM in the assay on MCF7.

Regarding `CN1CCN(CC(=O)Nc2ccc3ncnc(Nc4cccc(C(F)(F)F)c4)c3c2)CC1`, the IC50 in the assay with HepG2 [1] and in the assay on MCF7 was above 100 µM throughout.

As to `O=C(CN1CCCCC1)Nc1ccc2ncnc(Nc3ccc(Br)cc3)c2c1`, the 50% inhibitory concentration (IC50) in the assay on HepG2 [1] and in the assay on MCF7 was above 100 µM throughout.

As to `O=C(CN1CCOCC1)Nc1ccc2ncnc(Nc3ccc(OCc4cccc(F)c4)cc3)c2c1`, the half-inhibitory concentration (IC50) in the assay with HepG2 [1] and with MCF7 was above 100 µM each time.

For the compound `O=C(CN1CCCC1)Nc1ccc2ncnc(Nc3cccc(Br)c3)c2c1`, the IC50 is above 100 µM in the assay on HepG2 [1] and 12 µM in the assay with MCF7.

In the case of `O=C(CN1CCCC1)Nc1ccc2ncnc(Nc3ccc(Cl)cc3)c2c1`, the values for the IC50 in the assay on HepG2 [1] and in the assay with MCF7 were 18 µM and 16 µM, respectively.

Turning to `O=C(CN1CCCC1)Nc1ccc2ncnc(Nc3ccc(OCc4ccccc4)cc3)c2c1`, the half-inhibitory concentration (IC50) in the assay with HepG2 [1] and in the assay on MCF7 was above 100 µM throughout.

On to `O=C(CN1CCCC1)Nc1ccc2ncnc(Nc3cccc(C(F)(F)F)c3)c2c1`, for which the IC50 in the assay with HepG2 [1] was 25.2 µM; with MCF7, above 100 µM.

`CN1CCN(CC(=O)Nc2ccc3ncnc(Nc4ccc(Cl)c(C(F)(F)F)c4)c3c2)CC1`: the half-inhibitory concentration (IC50) was 25.3 µM with HepG2 [1] and above 100 µM in the assay on MCF7.

Turning to `O=C(CN1CCCC1)Nc1ccc2ncnc(Nc3ccc(Br)cc3)c2c1`, the half-maximal inhibitory concentration (IC50) in the assay on HepG2 [1] and in the assay with MCF7 was above 100 µM each time.

Regarding `CN1CCN(CC(=O)Nc2ccc3ncnc(Nc4cccc(Br)c4)c3c2)CC1`, the IC50 in the assay with HepG2 [1] came out at 25.3 µM; in the assay on MCF7, 10 µM.

`O=C(CN1CCCCC1)Nc1ccc2ncnc(Nc3ccc(Cl)cc3)c2c1`: the IC50 was 16 µM in the assay on HepG2 [1] and above 100 µM in the assay on MCF7.

With `O=C(CN1CCCC1)Nc1ccc2ncnc(Nc3cccc(Cl)c3)c2c1`, the IC50 with HepG2 [1] and with MCF7 was above 100 µM throughout.

Take `O=C(CN1CCCCC1)Nc1ccc2ncnc(Nc3cccc(Cl)c3)c2c1`: the IC50 was 12 µM in the assay with HepG2 [1] and above 100 µM with MCF7. The “Ratio IC50” value with HepG2 [2] was found to be 2.

In the case of `O=C(CN1CCCC1)Nc1ccc2ncnc(Nc3ccc(Cl)c(C(F)(F)F)c3)c2c1`, the IC50 in the assay with HepG2 [1] and in the assay on MCF7 was above 100 µM in each case.

`CN1CCN(CC(=O)Nc2ccc3ncnc(Nc4ccc(Br)cc4)c3c2)CC1`: the IC50 in the assay with HepG2 [1] and with MCF7 was above 100 µM in each case.

Regarding `CN1CCN(CC(=O)Nc2ccc3ncnc(Nc4ccc(Cl)cc4)c3c2)CC1`, the figures for the half-inhibitory concentration (IC50) with HepG2 [1] and in the assay on MCF7 were above 100 µM and 15 µM, respectively.

`O=C(CN1CCOCC1)Nc1ccc2ncnc(Nc3cccc(Br)c3)c2c1`: the IC50 with HepG2 [1] is 19 µM; with MCF7, 15 µM.

Turning to `O=C(CN1CCCCC1)Nc1ccc2ncnc(Nc3cccc(Br)c3)c2c1`, the IC50 came to 16 µM in the assay with HepG2 [1] and 3 µM in the assay on MCF7.

For `CN1CCN(CC(=O)Nc2ccc3ncnc(Nc4cccc(Cl)c4)c3c2)CC1`, the IC50 in the assay with HepG2 [1] and with MCF7 was above 100 µM throughout.

On to `O=C(CN1CCOCC1)Nc1ccc2ncnc(Nc3ccc(Cl)cc3)c2c1`, for which the IC50 with HepG2 [1] and in the assay with MCF7 was above 100 µM throughout.

For `O=C(CN1CCOCC1)Nc1ccc2ncnc(Nc3ccc(Br)cc3)c2c1`, the half-maximal inhibitory concentration (IC50) in the assay on HepG2 [1] and in the assay with MCF7 was above 100 µM each time.

Regarding `O=C(CN1CCOCC1)Nc1ccc2ncnc(Nc3ccc(Cl)c(C(F)(F)F)c3)c2c1`, the IC50 in the assay with HepG2 [1] and in the assay with MCF7 was above 100 µM throughout.

As to `O=C(CN1CCOCC1)Nc1ccc2ncnc(Nc3cccc(C(F)(F)F)c3)c2c1`, the IC50 in the assay with HepG2 [1] is above 100 µM; in the assay on MCF7, 15 µM.

In the case of `O=C(CN1CCOCC1)Nc1ccc2ncnc(Nc3cccc(Cl)c3)c2c1`, the IC50 in the assay with HepG2 [1] and in the assay on MCF7 was above 100 µM in each case.

As for `O=C(CN1CCCCC1)Nc1ccc2ncnc(Nc3cccc(C(F)(F)F)c3)c2c1`, the half-inhibitory concentration (IC50) with HepG2 [1] and with MCF7 was above 100 µM throughout.

As for `O=C(CN1CCOCC1)Nc1ccc2ncnc(Nc3ccc(OCc4ccccc4)cc3)c2c1`, the figures for the IC50 in the assay with HepG2 [1] and in the assay on MCF7 were above 100 µM and 25 µM, respectively.

For `O=C(CN1CCCCC1)Nc1ccc2ncnc(Nc3ccc(Cl)c(C(F)(F)F)c3)c2c1`, the IC50 in the assay with HepG2 [1] and with MCF7 was above 100 µM in each case.

A word on the IC50: it is the point on the concentration scale where inhibition reaches its midpoint.
